The target of test [1] is GABA-A receptor; alpha-6/beta-3/gamma-2 (Homo sapiens, UniProt P18507+P28472+Q16445). Put plainly: Binding affinity for human recombinant gamma-aminobutyric-acid (GABA) A receptor alpha-6-beta-3-gamma-2. The format is protein-complex assay. In outline: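 Ltk⁻ cells expressing human α6β3γ2 were harvested by scraping into PBS, centrifuged at 3000g and resuspended in 10 mM KH₂PO₄/100 mM KCl (pH 7.4). Incubation was 1 h at 4 °C with filter harvest and scintillation counting.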

Test [2] has as its target T1, GABA-A receptor; alpha-1/beta-3/gamma-2 (Homo sapiens, UniProt P14867+P18507+P28472).
T1 sequence (P14867 whole entry): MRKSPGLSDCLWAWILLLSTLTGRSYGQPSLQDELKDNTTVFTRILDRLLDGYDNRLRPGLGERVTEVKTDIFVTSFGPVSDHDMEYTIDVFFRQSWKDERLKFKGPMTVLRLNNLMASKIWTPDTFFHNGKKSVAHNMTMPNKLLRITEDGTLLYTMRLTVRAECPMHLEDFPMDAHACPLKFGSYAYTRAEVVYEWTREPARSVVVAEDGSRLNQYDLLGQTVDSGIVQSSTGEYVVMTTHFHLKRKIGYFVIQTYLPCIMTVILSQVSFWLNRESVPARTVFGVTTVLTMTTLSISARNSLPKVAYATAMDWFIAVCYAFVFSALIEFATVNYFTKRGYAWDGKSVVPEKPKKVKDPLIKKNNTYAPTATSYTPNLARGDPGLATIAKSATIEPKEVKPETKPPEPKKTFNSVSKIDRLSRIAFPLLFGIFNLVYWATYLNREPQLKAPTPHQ
T1 sequence (P18507 whole entry): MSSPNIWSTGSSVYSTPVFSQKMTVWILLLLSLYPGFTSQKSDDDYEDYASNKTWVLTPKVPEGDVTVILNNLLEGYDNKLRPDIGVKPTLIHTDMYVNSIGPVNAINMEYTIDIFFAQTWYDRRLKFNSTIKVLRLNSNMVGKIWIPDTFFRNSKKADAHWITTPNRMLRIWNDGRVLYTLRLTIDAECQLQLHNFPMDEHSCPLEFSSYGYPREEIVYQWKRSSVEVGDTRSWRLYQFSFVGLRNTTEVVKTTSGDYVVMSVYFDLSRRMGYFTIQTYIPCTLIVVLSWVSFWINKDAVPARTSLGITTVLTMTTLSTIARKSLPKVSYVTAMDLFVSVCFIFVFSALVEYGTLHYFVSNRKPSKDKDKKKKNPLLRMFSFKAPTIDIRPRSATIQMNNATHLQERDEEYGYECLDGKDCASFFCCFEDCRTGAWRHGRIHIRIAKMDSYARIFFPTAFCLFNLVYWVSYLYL
T1 sequence (P28472 whole entry): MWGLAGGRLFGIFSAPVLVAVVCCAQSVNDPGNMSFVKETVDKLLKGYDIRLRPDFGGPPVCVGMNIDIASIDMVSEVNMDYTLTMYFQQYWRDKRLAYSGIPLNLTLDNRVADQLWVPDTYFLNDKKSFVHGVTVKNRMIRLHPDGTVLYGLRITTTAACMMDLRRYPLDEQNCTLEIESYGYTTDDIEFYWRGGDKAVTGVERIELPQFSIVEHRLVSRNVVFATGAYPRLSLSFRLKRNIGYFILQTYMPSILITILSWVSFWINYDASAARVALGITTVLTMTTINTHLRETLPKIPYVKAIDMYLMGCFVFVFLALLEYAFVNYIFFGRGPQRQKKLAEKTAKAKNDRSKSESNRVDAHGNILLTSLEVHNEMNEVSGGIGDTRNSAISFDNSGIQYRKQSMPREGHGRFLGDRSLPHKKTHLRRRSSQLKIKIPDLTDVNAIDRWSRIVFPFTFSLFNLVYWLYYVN
Briefly: Binding affinity towards human GABA-A receptor alpha-1-beta-3-gamma-2 subunits. Format: protein-complex assay.

Test [3] addresses T2, GABA-A receptor; alpha-5/beta-3/gamma-2 (Homo sapiens, UniProt P18507+P28472+P31644).
T2 sequence (P18507 whole entry): T1 sequence (P18507 whole entry)
T2 sequence (P28472 whole entry): T1 sequence (P28472 whole entry)
T2 sequence (P31644 whole entry): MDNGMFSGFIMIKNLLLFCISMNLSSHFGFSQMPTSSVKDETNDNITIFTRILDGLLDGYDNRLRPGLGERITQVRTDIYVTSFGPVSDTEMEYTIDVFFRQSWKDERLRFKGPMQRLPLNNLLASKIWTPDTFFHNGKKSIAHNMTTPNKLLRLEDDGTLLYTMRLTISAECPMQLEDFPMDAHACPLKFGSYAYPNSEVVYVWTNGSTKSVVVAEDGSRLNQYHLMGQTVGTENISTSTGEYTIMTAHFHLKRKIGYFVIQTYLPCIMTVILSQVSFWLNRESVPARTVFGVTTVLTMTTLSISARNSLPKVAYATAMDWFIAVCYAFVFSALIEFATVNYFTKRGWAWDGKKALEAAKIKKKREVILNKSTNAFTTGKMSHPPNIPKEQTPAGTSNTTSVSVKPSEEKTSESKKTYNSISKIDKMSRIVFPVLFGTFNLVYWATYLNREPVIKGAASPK
Briefly: Binding affinity for human recombinant gamma-aminobutyric-acid (GABA) A receptor alpha-5-beta-3-gamma-2. Format: protein-complex assay.

A short description of test [4]: Selectivity ratio of alpha1 beta-3 gamma2 GABA A / BzR and alpha5 beta-3 gamma2 GABA A / BzR.
Test [5] deals with T1, GABA-A receptor; alpha-1/beta-3/gamma-2. Put plainly: Binding affinity for human recombinant gamma-aminobutyric-acid (GABA) A receptor alpha-1-beta-3-gamma-2. The format is protein-complex assay.
Test [6] deals with T3, GABA-A receptor; alpha-2/beta-3/gamma-2 (Homo sapiens, UniProt P18507+P28472+P47869).
T3 sequence (P18507 whole entry): T1 sequence (P18507 whole entry)
T3 sequence (P28472 whole entry): T1 sequence (P28472 whole entry)
T3 sequence (P47869 whole entry): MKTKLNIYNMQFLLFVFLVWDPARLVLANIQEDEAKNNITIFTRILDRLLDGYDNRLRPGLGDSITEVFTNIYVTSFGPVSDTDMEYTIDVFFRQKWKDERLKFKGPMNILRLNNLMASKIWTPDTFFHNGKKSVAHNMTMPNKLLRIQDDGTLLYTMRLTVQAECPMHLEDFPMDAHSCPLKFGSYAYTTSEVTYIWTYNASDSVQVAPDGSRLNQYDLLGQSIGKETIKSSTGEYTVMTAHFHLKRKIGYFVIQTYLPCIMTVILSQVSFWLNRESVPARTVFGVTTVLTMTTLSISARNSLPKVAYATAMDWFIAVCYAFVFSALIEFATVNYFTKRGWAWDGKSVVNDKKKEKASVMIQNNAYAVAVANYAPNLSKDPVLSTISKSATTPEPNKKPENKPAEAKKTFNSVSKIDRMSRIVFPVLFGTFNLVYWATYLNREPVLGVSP
Briefly: Binding affinity to human recombinant gamma-aminobutyric-acid (GABA) A receptor alpha-2-beta-3-gamma-2. Format: protein-complex assay.

Test [7] has as its target T4, GABA-A receptor; alpha-3/beta-3/gamma-2 (Homo sapiens, UniProt P18507+P28472+P34903).
T4 sequence (P18507 whole entry): T1 sequence (P18507 whole entry)
T4 sequence (P28472 whole entry): T1 sequence (P28472 whole entry)
T4 sequence (P34903 whole entry): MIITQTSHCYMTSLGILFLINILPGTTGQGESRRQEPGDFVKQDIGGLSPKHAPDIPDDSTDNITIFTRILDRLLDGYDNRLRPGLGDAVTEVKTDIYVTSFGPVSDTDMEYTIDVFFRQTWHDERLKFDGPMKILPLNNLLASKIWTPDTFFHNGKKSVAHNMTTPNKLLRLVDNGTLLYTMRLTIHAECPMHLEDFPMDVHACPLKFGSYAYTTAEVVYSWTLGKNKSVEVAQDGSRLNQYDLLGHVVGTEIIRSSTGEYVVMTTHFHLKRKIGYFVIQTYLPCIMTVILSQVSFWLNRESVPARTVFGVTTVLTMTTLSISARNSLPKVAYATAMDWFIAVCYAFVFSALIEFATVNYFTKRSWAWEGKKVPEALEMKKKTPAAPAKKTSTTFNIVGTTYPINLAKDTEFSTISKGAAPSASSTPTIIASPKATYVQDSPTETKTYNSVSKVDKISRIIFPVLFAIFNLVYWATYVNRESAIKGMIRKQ
Briefly: Binding affinity for human recombinant gamma-aminobutyric-acid (GABA) A receptor alpha-3-beta-3-gamma-2. The format is protein-complex assay.

SMILES strings stand for the structures. Some results are limits rather than exact numbers.

Sequence of GABA-A receptor; alpha-6/beta-3/gamma-2 (Q16445 whole entry, one chain of several): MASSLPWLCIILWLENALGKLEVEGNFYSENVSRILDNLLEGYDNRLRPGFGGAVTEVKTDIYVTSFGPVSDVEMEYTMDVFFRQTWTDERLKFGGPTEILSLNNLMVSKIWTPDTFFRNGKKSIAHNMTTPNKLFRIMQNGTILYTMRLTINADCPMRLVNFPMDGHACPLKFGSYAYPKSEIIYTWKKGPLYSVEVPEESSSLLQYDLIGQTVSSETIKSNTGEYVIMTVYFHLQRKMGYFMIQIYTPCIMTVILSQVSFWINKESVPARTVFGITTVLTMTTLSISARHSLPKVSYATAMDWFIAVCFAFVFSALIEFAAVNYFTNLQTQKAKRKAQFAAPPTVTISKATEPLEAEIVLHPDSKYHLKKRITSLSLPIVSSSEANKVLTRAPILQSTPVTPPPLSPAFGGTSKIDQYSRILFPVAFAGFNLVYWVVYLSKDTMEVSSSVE

As to `CC(C)(C)C(=O)Oc1ccc2c(c1)[nH]c1c3c4ccccc4nc-3c[nH]c12`, the Ki (usually the dissociation constant of the complex between target and ligand, obtained from inhibition or displacement) in test [1] was greater than 10000 nM; in test [2], 156 nM; in test [3], greater than 3000 nM.
As for `CN1C(=O)CN=C(c2cccs2)c2cc(Cl)ccc21`, the Ratio in test [4] was determined as 1.7. Also, the inhibition constant Ki in test [5] is 19.2 nM; in test [6] it was 13.2 nM; in test [1] it was greater than 300 nM; in test [3], 11.5 nM; in test [7], 13.4 nM.
Consider `CN1C(=O)CN=C(c2ccccc2)c2cc(C#N)ccc21`, for which the Ratio in test [4] was determined as 1.2. In addition, the inhibition constant Ki in test [5] is 320 nM; in test [6], 310 nM; in test [1], greater than 3000 nM; in test [3] it was 265 nM; in test [7], 350 nM.
As to `CN1C(=O)CN=C(c2ccccc2)c2cc(C#C[Si](C)(C)C)ccc21`, the Ratio in test [4] is 1.49. Also, the Ki was 94 nM in test [5]; 73 nM in test [6]; greater than 3000 nM in test [1]; 63 nM in test [3]; 203 nM in test [7].
In the case of `CCOC(=O)c1ncn2c1CN(C)C(=O)c1ccccc1-2` [RO-147437], in test [4], the Ratio is 3. The inhibition constant Ki in test [5] is 1.2 nM; in test [6], 2 nM; in test [1], greater than 300 nM; in test [3], 0.4 nM; in test [7], 1.1 nM.
`O=C1CN=C(c2cccs2)c2cc(F)ccc2N1`: the Ratio in test [4] is 1.17. Moreover, the inhibition constant Ki was 175 nM in test [5]; 335 nM in test [6]; greater than 300 nM in test [1]; 150 nM in test [3]; 405 nM in test [7].
Take `C#Cc1ccc2c(c1)C(c1ccccc1)=NCC(=O)N2C`: in test [4], the Ratio came out at 11.2. In addition, the inhibition constant Ki was 76.3 nM in test [5]; 42.1 nM in test [6]; greater than 3000 nM in test [1]; 6.8 nM in test [3]; 47.4 nM in test [7].
For the molecule `O=C1CN=C(c2ccccc2)c2ccccc2N1` [RO-052921], the Ratio in test [4] came to 2.04. Moreover, the inhibitory constant (Ki) was 286 nM in test [5]; 233 nM in test [6]; greater than 3000 nM in test [1]; 140 nM in test [3]; 350 nM in test [7].
With `CN1C(=O)CN=C(c2cccs2)c2cc(F)ccc21`, the Ratio in test [4] was determined as 2.15. Also, the Ki in test [5] is 141 nM; in test [6] it was 215 nM; in test [1] it was greater than 300 nM; in test [3], 65.5 nM; in test [7], 205 nM.

The values above are taken from ChEMBL document CHEMBL1132940, “Pharmacophore/receptor models for GABA(A)/BzR subtypes (alpha1beta3gamma2, alpha5beta3gamma2, and alpha6beta3gamma2) via a comprehensive ligand-mapping approach” (J Med Chem, 2000).
